Only some compounds are listed: those with a hit (about 2.8% of all), similar ones and a draw of the others.
ASAP1 GAP inh – ASAP1 ArfGAP inhibition. Q9ULH1. ASAP1-stimulated ARF1 GTP hydrolysis, GDP FP detection. inhibition, % at 16.5 µM. actives 0.19% (n = 360,000). AID 624377; in the data active = inhibition above about 25%;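 note: 0% = vehicle with enzyme and substrate and 100% = no enzyme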
Target sequence (Q9ULH1 325-724 limits assumed): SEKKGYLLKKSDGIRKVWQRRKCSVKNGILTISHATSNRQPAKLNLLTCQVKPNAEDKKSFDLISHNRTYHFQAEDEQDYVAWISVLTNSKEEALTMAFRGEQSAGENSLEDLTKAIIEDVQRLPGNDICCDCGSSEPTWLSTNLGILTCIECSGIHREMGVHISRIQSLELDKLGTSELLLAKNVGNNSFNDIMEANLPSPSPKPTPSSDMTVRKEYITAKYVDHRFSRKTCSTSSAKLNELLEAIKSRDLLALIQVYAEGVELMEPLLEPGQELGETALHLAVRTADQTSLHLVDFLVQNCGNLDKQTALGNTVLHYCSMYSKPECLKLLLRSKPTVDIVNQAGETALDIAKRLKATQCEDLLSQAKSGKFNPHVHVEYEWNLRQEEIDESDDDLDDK
PAFAH2 FP inh – inhibitors of human PAFAH2; Q99487; recombinant PAFAH2, FP-rhodamine activity probe, fluorescence polarization; inhibition, % at 3.39 µM; actives 0.99% (n = 340,000); AID 492956;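 active = inhibition above the mean over all tested compounds plus 3 SD, cut at about 30% in these data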;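 note: inhibitors block probe labeling of enzyme so polarization drops; 0% = enzyme with DMSO and 100% = wells lacking PAFAH2 protein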
ARFGAP1 inh – inhibitors of rat ARFGAP1 | inhibition, % at 16.5 µM | AID 651572 | Q62848 | actives 0.26% (n = 360,000) | Arfgap1-stimulated ARF1 GTP hydrolysis, GDP FP detection;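 active = inhibition above a per-plate limit, mean inhibition of low control wells plus 3 SD, cut at about 25% in these data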;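 note: 0% = DMSO wells with enzyme and 100% = wells lacking Arfgap1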
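Material: rat Arfgap1 catalytic domain, aa 1-136; also added: human ARF1(Δ1-17)-GTP substrate; compound dosing: one concentration, 16.5 µM, DMSO 1.26%; incubation: GTP hydrolysis reaction 2 h at 25 °C; measured by: Tracer-displacement fluorescence polarization with EDTA stop, 620/688 nm; evaluation: % inhibition from polarization; repeats: one replicate per compound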
PAFAH1B3 FP inh – blocks human PAF acetylhydrolase 1B catalytic subunit 3 | Q15102 | actives 0.28% (n = 340,000) | recombinant PAFAH1B3, FP-rhodamine probe, fluorescence polarization | inhibition, % at 3.39 µM;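 active = inhibition above the screen-wide average of all tested compounds plus 3 SD, cut at about 25% in these data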;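 note: 0% = enzyme with DMSO only and 100% = wells lacking PAFAH1B3 protein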
pPAFAH FP inh – inhibitors of human plasma PAF acetylhydrolase (pPAFAH) | actives 1.5% (n = 330,000) | Q13093 | recombinant pPAFAH, FP-rhodamine probe fluorescence polarization | inhibition, % at 3.39 µM;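 active = inhibition above the mean inhibition across the screen plus 3 SD, cut at about 25% in these data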;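 note: inhibitors block binding of the rhodamine activity-based probe so polarization drops; 0% = enzyme with DMSO and 100% = wells lacking pPAFAH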
PAFAH1B2 FP inh – PAFAH1B2 (human) inhibition; P68402; recombinant PAFAH1B2, FP-rhodamine activity probe, fluorescence polarization; inhibition, % at 3.39 µM; actives 1.2% (n = 340,000); AID 492953;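 active = inhibition above the mean of all tested compounds plus 3 SD, cut at about 24% in these data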;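 note: 0% = enzyme with DMSO and 100% = wells lacking PAFAH1B2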
Target sequence (P68402 whole entry, looked up): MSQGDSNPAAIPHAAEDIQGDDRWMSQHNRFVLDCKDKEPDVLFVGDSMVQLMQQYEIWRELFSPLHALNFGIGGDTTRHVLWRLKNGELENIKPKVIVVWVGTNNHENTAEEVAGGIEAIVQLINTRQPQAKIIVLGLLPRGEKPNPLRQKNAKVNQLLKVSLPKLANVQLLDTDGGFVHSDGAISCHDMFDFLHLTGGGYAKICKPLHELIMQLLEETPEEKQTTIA
The depositor's hits bear a star; . = not tested or not shown.

SMILES	ASAP1 GAP inh	PAFAH2 FP inh	ARFGAP1 inh	PAFAH1B3 FP inh	pPAFAH FP inh	PAFAH1B2 FP inh
CC(=O)c1cccc(CN2CCC(C(=O)Nc3cccc(-c4ccn[nH]4)c3)CC2)c1	-12.2	-4.9	-5.1	11.1	-7.1	1.8
CCc1ccc2oc(=O)cc(CN(C)Cc3ccccc3)c2c1	-8.3	-8.7	1.8	2.9	-0.1	37.7*
CC(CCC(=O)NN)C1CCC2C3CCC4CC(O)CCC4(C)C3CCC12C (stereo unspecified)	-7.1	4.8	11.1	-4.8	.	-0.6
CC(=O)Nc1ccc(C(=O)OCc2ccc(F)cc2Cl)cc1	-0.6	19.2	8.9	-4.7	4.9	-0.6
O=C(COC(=O)/C=C/c1ccc2c(c1)OCO2)NCc1ccc(F)cc1	9.6	.	-4.3	.	.	.
O=c1c2c(nc3n1CCCCC3)-c1ccccc1CC21CCCC1	-6.9	-1.2	0.3	-0.7	1.8	27.8*
CCn1c2ccccc2c2cc(NC(=O)c3coc(=O)c(Br)c3)ccc21	-3.5	.	19.5	.	9.9	.
Nc1nnnn1CC(=O)N/N=C/c1cc([N+](=O)[O-])ccc1Cl	5.2	-0.6	6.3	4.9	0.5	1.7
Cn1nc(-c2ccccn2)nc2c(=O)n(C)c(=O)nc1-2	-0.9	59.5*	-5.7	68.3*	12.0	32.3*
CCOC(=O)N1CCN(C2=C(NS(=O)(=O)c3ccc(Br)cc3)C(=O)c3ccccc3C2=O)CC1	-3.1	.	-0.8	.	.	.
CC(=O)Nc1ccc(NC(=S)Nc2ccccc2)cc1	2.4	0.1	-3.6	-11.4	3.4	-0.9
Cc1ccc(OCCNC(=O)[C@H]2O[C@@H](n3ccc(N)nc3=O)[C@H](O)[C@@H]2O)cc1C	-2.5	.	-2.0	.	.	.
O=C1OC[C@H]2CCCN2C(=O)[C@@H](CC(=O)N(CCO)Cc2ccccc2)C/C=C\C[C@H]1Cc1ccc(F)cc1	-3.3	11.1	2.0	6.3	3.5	16.6
CCN(CCO)c1nc(SC)nc2c1sc1nc(-c3ccco3)c3c(c12)CCC3	.	-0.2	.	-3.1	31.9*	-0.7
CCN(CC)c1ccc(/C=N/NC(=O)c2nnn(-c3nonc3N)c2C(C)C)c(O)c1	-3.0	10.6	12.5	11.9	27.8*	13.2
O=C(NCCCNc1ccc(C(F)(F)F)cc1[N+](=O)[O-])c1ccc(Cl)cc1	8.3	-2.3	0.6	6.0	9.7	29.4*
Cc1cccc(Oc2sc(C(=O)c3ccccc3)c(N)c2C#N)c1	-12.3	7.2	8.2	8.8	26.4*	4.6
COc1ccc(-c2coc3c(C)c4oc(=O)c(CCC(=O)O)c(C)c4cc23)cc1	.	7.0	.	4.7	25.0*	3.7
Cc1cnc(NC(=O)C2(c3ccccc3)CC2)s1	-2.2	1.4	-1.9	6.7	2.8	28.6*
COc1cc(-c2ccc3oc(-c4cccc(C)c4)c(C#CC4(O)CCCCC4)c3c2)cc(OC)c1OC	8.1	-8.4	15.7	-6.6	27.1*	-2.8
O=C1c2ccccc2C(=O)C12OC2c1cccc2ccccc12 (stereo unspecified)	23.6	18.6	3.2	64.9*	4.7	15.8
COc1ccc(N(CC(=O)NCc2ccco2)C(=O)CCC(=O)Nc2ccccn2)cc1	9.9	1.0	5.8	1.0	.	0.8
CCc1cccc2c(/C=N/NC(=O)c3cccc(S(=O)(=O)Nc4ccccc4Cl)c3)c[nH]c12	-4.1	3.9	2.4	31.4*	26.7*	25.9*
O=C(Nc1cc([N+](=O)[O-])ccc1O)c1ccc2c(c1)C(=O)N(Cc1ccco1)C2=O	-13.7	3.5	-1.0	2.0	29.9*	0.0
Cc1cc(NS(=O)(=O)c2ccc(Nc3nc(-c4sc(NC(=O)c5ccccc5)nc4C)cs3)cc2)no1	.	.	.	.	68.9*	.
SMILES	ASAP1 GAP inh	PAFAH2 FP inh	ARFGAP1 inh	PAFAH1B3 FP inh	pPAFAH FP inh	PAFAH1B2 FP inh
O=c1cc(-c2ccc(O)c(O)c2)oc2cc(O)cc(O)c12	16.3	29.6	2.7	39.4*	21.5	34.0*
CCCCNC(=O)c1onc(CSc2cc(C)cc(C)c2)c1C(=O)NCCCC	0.7	-5.2	-6.1	3.5	-4.1	-0.4
Cc1ccccc1NC(=O)CSc1ccsc1[N+](=O)[O-]	3.4	22.1	9.1	13.6	27.0*	3.7
N#Cc1c(NC(=O)CSc2ncnc3sccc23)oc(-c2ccco2)c1-c1ccco1	4.8	21.6	15.3	15.6	32.7*	2.6
COC(=O)[C@@]12C[C@@H](CC(=O)NCc3ccccc3)C(=O)N(Cc3ccc4c(c3)OCO4)C1=CCC(C)(C)C2	4.0	.	-3.8	.	.	.
CC(Oc1ccc(Cl)cc1)c1ccnn1S(=O)(=O)c1ccccc1 (stereo unspecified)	2.4	-3.7	0.8	3.0	14.7	50.6*
O=C(c1ccc(Oc2ccccc2)cc1)c1nc2c(n1O)CCCC2	8.3	2.9	4.9	0.3	30.7*	6.1
O=C(NCc1ccccn1)[C@@H]1CCCN1C(=O)[C@@H]1CCCN1C(=O)c1cccc2ccccc12	4.0	.	-2.4	.	.	.
CCN(CC)S(=O)(=O)c1cc(C(=O)OCC(=O)NC2CCCc3ccccc32)ccc1C (stereo unspecified)	5.4	67.4*	-5.2	7.0	26.9*	1.1
O=C(COC(=O)/C=C/c1ccc(C(F)(F)F)cc1)NC1CC1	-1.0	17.9	-13.1	5.2	-1.3	3.0
CCOC(=O)C1=CCC(c2ccc(CC)cc2)N(S(=O)(=O)c2ccc(C)cc2)C1 (stereo unspecified)	-3.8	.	15.7	.	.	.
CCCC(=O)Nn1cnc2c(c1=O)C1(CCCC1)Cc1ccccc1-2	1.4	1.6	-9.0	11.4	9.8	9.2
CN(C)c1ccc(CNc2nc3cc(-c4ccc(F)cc4)sc3c(=O)n2C)cc1	7.7	.	-2.4	.	.	.
Cc1cc(C)nc(SCc2ccc(C(=O)N/N=C/c3ccc(C(=O)O)cc3)cc2)n1	-6.6	-3.8	5.9	10.4	2.9	-3.4
COCCNC(=O)C(c1ccc(F)cc1)N(C(=O)CCC(=O)Nc1ccccn1)C1CCCCC1 (stereo unspecified)	-8.8	2.5	10.4	6.9	-0.3	7.0
Cc1ccc(C(C)C)c(OCC(=O)NNCC(=O)Nc2cccc(F)c2)c1	1.6	-3.4	5.4	5.0	7.7	25.4*
O=C(O)c1cc(O)ccc1O	5.5	2.6	4.0	7.3	.	4.1
CC1(OC(=O)c2ccc(Cl)nc2)C(=O)C=C2C=C(C3CC3)OC=C2C1=O (stereo unspecified)	.	.	.	.	43.9*	.
O=C(C=Cc1ccc(OCc2ccccc2)cc1)c1c(F)cccc1F	9.5	.	13.8	.	.	.
CC1(C(=O)Nc2ccc(Cl)c(Cl)c2)CCN1C(=O)CC1CCCC1 (stereo unspecified)	15.3	.	-9.4	.	.	.
COC(=O)c1ccc(C(=O)N2CCCC(Nc3ccc(C(C)C)cc3)C2)nc1 (stereo unspecified)	-1.8	0.1	-6.3	11.6	7.1	24.7*
O=C(O)C1(c2ccccc2)CCN(S(=O)(=O)c2ccc(F)c(F)c2)CC1	5.6	-9.7	-6.1	4.8	-2.2	27.2*

From PubChem BioAssay
